Data published in ChEMBL document CHEMBL4330096, “Discovery of potent and selective 5-azaindazole inhibitors of leucine-rich repeat kinase 2 (LRRK2) - Part 1” (Bioorg Med Chem Lett, 2019).

Key:
[1] = target: T1, Serine/threonine-protein kinase BRSK2 (Homo sapiens) (UniProt Q8IWQ3); test: Inhibition of BRSK2 (unknown origin) at 10 uM relative to control
T1 sequence (whole entry): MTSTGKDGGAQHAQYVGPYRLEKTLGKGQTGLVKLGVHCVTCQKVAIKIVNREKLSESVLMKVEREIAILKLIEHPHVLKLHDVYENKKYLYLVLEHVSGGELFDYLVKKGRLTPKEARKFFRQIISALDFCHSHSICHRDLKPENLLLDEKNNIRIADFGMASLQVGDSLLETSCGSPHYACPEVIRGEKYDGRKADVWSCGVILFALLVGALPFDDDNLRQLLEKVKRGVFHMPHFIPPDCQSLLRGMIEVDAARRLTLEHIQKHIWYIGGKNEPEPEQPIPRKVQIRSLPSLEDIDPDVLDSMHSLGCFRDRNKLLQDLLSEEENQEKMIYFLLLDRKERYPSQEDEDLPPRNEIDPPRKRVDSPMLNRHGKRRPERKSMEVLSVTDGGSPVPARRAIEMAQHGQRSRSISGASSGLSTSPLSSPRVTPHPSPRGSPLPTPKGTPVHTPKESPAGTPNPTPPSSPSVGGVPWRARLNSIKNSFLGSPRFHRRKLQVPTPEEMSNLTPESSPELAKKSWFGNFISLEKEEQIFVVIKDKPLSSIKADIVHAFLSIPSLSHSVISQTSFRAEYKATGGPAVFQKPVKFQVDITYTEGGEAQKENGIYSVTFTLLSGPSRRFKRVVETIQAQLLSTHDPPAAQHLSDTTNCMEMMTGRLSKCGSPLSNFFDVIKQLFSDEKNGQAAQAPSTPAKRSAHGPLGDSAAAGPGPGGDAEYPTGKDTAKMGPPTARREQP
Outline: (§1)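 Single-point screen of each compound against a panel of 59 protein kinases, at 1 or 10 μM. The panel data are also summarised as a rescaled geometric mean selectivity score.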

[2] = target: Calcium/calmodulin-dependent protein kinase type 1 (Homo sapiens) (UniProt Q14012); test: Inhibition of CAMK1 (unknown origin) at 10 uM relative to control; outline: as §1
Calcium/calmodulin-dependent protein kinase type 1 (Homo sapiens), sequence (Q14012 whole entry, looked up): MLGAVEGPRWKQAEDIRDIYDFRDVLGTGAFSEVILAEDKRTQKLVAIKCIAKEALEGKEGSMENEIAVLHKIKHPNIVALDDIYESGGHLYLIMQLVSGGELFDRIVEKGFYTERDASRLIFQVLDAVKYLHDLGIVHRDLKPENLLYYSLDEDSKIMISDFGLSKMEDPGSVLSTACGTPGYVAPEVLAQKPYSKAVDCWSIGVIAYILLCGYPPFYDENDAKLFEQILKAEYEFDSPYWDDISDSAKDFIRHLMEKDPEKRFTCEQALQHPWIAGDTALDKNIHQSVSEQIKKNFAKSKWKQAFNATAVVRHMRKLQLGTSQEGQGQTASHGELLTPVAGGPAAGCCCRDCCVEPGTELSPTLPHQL

[3] = target: Calcium/calmodulin-dependent protein kinase kinase 2 (Homo sapiens) (UniProt Q96RR4); test: Inhibition of CAMKKb (unknown origin) at 10 uM relative to control; outline: as §1
Calcium/calmodulin-dependent protein kinase kinase 2 (Homo sapiens), sequence (Q96RR4 2-588 limits assumed): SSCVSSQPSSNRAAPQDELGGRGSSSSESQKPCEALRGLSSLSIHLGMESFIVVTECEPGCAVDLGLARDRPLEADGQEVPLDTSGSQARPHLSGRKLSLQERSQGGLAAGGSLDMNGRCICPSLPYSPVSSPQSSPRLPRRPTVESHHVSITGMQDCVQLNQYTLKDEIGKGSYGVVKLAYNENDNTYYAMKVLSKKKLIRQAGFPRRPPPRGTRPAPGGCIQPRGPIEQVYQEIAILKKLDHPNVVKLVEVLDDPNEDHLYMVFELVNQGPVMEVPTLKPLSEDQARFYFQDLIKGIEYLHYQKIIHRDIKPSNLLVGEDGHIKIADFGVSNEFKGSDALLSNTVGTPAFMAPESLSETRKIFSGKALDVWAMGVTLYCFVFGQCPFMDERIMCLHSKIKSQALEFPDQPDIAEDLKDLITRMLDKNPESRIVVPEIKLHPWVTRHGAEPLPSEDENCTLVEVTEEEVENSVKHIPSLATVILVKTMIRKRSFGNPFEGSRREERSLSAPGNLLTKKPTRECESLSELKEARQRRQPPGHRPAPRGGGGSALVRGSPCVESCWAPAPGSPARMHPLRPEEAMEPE

[4] = target: CDK2/Cyclin A2 (Homo sapiens) (UniProt P24941+P20248); test: Inhibition of CDK2/cyclinA (unknown origin) at 10 uM relative to control; assay type: protein-complex assay; outline: as §1
[5] = target: Casein kinase I (Homo sapiens) (UniProt Q9HCP0+P78368+P48730+P49674+P48729); test: Inhibition of CK1 (unknown origin) at 10 uM relative to control; assay type: protein assay; outline: as §1
[6] = target: MAP kinase-interacting serine/threonine-protein kinase 1 (Homo sapiens) (UniProt Q9BUB5); test: Inhibition of MNK1 (unknown origin) at 10 uM relative to control
MAP kinase-interacting serine/threonine-protein kinase 1 (Homo sapiens), sequence (Q9BUB5 whole entry, looked up): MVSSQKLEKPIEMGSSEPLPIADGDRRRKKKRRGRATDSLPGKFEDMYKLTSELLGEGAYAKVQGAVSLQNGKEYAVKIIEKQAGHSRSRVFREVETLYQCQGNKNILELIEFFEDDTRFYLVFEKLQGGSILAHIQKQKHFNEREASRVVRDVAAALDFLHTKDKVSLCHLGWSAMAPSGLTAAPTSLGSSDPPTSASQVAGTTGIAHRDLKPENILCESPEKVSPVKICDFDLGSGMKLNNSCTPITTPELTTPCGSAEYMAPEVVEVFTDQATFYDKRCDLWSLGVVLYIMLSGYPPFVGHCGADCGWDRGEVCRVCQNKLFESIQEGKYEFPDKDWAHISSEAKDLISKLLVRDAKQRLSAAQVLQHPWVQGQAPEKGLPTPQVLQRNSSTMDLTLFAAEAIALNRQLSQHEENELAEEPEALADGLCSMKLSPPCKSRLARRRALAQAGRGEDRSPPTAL
Outline: (§2)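 Single-concentration screen of each compound against a 59-protein-kinase panel, run at 10 µM or 1 µM. Activity relative to control is shown as a heat map across the panel.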

[7] = target: RAC-beta serine/threonine-protein kinase (Homo sapiens) (UniProt P31751); test: Inhibition of PKBb (unknown origin) at 10 uM relative to control; outline: as §2
RAC-beta serine/threonine-protein kinase (Homo sapiens), sequence (P31751 whole entry): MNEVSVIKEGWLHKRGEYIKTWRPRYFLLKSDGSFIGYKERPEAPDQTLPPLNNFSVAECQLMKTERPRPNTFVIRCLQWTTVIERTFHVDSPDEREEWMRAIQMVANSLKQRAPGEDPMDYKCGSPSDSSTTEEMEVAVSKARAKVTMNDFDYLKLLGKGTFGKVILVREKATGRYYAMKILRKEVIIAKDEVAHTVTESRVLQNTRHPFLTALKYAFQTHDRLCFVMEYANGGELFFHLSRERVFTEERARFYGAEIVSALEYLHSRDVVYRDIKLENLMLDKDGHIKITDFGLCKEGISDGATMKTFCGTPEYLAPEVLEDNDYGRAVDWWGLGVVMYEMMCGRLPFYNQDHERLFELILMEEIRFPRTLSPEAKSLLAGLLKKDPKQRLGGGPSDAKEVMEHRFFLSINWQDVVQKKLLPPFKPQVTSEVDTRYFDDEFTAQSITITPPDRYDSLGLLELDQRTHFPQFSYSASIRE

[8] = target: T2, Serine/threonine-protein kinase D1 (Homo sapiens) (UniProt Q15139); test: Inhibition of PKD1 (unknown origin) at 10 uM relative to control; outline: as §2
T2 sequence (whole entry): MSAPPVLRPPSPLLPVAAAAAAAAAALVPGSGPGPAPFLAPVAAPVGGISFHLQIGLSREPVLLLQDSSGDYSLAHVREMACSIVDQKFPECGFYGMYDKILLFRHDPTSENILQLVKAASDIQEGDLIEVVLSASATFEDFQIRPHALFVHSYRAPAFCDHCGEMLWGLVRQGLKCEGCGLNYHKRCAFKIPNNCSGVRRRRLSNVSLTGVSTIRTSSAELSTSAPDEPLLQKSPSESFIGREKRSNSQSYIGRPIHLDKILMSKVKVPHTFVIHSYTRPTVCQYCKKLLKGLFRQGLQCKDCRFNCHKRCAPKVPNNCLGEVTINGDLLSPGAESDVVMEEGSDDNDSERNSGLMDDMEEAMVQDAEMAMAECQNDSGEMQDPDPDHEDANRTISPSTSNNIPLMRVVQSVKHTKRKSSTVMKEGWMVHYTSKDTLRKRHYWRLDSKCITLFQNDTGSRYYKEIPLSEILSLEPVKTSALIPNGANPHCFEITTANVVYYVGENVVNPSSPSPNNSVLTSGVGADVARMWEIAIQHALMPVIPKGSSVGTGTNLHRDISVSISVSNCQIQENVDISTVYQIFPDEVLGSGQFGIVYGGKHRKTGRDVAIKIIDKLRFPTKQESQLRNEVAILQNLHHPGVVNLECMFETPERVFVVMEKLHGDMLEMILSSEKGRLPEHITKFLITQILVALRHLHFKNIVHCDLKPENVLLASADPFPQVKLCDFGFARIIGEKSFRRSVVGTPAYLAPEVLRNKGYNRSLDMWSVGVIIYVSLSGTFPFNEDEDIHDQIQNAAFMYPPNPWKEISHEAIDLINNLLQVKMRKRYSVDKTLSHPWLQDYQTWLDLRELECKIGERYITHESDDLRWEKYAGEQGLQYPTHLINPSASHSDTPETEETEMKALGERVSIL

[9] = target: Serine/threonine-protein kinase PLK1 (Homo sapiens) (UniProt P53350); test: Inhibition of PLK1 (unknown origin) at 10 uM relative to control; outline: as §2
Serine/threonine-protein kinase PLK1 (Homo sapiens), sequence (P53350 whole entry): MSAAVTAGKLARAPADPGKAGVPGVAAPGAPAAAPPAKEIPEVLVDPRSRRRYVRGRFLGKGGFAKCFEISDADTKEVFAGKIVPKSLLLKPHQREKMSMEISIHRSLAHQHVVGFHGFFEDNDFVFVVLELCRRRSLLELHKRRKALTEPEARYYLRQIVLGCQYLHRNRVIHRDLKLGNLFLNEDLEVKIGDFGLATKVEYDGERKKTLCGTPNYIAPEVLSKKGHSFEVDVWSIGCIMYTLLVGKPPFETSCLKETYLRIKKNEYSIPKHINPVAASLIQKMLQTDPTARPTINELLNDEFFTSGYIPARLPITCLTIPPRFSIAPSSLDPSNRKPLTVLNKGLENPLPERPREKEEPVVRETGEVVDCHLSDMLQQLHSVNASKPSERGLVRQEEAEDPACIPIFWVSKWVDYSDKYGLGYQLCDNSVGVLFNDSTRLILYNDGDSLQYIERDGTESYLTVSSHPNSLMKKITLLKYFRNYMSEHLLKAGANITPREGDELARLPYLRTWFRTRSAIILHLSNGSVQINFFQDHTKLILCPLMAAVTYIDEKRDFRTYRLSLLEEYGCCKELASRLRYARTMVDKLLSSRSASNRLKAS

[10] = target: T3, Serine/threonine-protein kinase Sgk1 (Homo sapiens) (UniProt O00141); test: Inhibition of SGK1 (unknown origin) at 10 uM relative to control
T3 sequence (whole entry): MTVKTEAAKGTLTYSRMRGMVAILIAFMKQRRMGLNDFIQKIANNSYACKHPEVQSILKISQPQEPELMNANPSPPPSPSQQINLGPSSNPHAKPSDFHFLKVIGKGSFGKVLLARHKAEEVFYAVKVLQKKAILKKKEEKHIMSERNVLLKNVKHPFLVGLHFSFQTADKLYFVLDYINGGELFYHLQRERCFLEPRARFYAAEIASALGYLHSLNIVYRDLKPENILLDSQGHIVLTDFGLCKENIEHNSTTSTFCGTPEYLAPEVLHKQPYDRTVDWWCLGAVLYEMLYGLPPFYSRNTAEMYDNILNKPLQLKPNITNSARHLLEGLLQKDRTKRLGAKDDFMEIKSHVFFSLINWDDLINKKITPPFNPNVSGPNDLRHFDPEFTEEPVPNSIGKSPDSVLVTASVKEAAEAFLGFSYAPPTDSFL
Outline: (§3)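 Single-concentration screen across a panel of 59 protein kinases, with each compound tested at one fixed concentration. The read-out is residual kinase activity relative to control. Panel results are also condensed into a rescaled geometric mean (RGM) selectivity score.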

[11] = target: Tyrosine-protein kinase SYK (Homo sapiens) (UniProt P43405); test: Inhibition of SYK (unknown origin) at 10 uM relative to control; outline: as §3

SMILES	inhibition [1] [%]	inhibition [2] [%]	inhibition [3] [%]	inhibition [4] [%]	inhibition [5] [%]	inhibition [6] [%]	inhibition [7] [%]	inhibition [8] [%]	inhibition [9] [%]	inhibition [10] [%]	inhibition [11] [%]
Cc1n[nH]c2ccnc(OC3CCCCC3)c12	67	41	72	86	86	12	28	70	53	73	16
Cc1n[nH]c2ccnc(Nc3ccccc3F)c12	68	23	36	79	46	18	15	60	72	69	0
Cc1n[nH]c2ccnc(Nc3ccc4ncsc4c3)c12	35			78	77						0
Cc1n[nH]c2ccnc(NC3CCCCC3)c12	46	13	46	86	27	0	24	34	34	41	17
